ChEMBL document CHEMBL1143573, “Synthesis and structure-activity relationships of a new model of arylpiperazines. 8. Computational simulation of ligand-receptor interaction of 5-HT(1A)R agonists with selectivity over alpha1-adrenoceptors” (J Med Chem, 2005)
pEC50, pKi: −log10 of the molar value.

Columns and labels:
[1] = target: T1, Adrenergic receptor alpha-1 (Rattus norvegicus, UniProt P15823+P23944+P43140); assay: In vitro inhibition of [3H]prazosin binding to Alpha-1 adrenergic receptor in rat cerebral cortex membranes; assay type: cell membranes, Membrane
T1 sequence (P15823 whole entry): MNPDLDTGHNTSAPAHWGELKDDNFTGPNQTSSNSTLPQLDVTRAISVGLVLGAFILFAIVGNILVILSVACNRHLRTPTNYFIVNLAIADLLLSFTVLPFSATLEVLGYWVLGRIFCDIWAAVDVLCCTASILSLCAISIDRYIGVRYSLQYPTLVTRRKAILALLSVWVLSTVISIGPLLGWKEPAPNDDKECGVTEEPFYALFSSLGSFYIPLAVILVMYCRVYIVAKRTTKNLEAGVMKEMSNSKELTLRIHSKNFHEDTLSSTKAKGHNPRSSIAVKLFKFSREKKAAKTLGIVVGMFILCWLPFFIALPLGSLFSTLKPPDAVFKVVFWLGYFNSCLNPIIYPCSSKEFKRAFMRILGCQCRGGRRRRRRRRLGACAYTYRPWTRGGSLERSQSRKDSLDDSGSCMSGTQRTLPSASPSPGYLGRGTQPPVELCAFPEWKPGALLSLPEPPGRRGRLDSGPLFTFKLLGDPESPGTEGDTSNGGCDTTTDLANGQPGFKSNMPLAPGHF
T1 sequence (P23944 whole entry): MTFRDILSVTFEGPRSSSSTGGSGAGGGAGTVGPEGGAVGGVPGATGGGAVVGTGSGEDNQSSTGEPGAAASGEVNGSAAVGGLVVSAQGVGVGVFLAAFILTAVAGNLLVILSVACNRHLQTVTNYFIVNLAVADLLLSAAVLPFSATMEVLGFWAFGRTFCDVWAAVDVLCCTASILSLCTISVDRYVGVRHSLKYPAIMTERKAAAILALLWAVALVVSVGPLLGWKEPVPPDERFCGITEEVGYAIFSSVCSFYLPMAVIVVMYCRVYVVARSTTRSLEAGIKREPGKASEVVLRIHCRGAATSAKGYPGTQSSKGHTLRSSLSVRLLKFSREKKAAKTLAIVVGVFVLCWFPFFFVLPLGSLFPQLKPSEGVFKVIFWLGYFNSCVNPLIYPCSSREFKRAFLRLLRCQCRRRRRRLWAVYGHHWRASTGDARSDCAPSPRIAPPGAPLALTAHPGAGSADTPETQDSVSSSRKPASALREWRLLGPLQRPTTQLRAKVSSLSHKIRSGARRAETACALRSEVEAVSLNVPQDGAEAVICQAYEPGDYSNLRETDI
T1 sequence (P43140 whole entry): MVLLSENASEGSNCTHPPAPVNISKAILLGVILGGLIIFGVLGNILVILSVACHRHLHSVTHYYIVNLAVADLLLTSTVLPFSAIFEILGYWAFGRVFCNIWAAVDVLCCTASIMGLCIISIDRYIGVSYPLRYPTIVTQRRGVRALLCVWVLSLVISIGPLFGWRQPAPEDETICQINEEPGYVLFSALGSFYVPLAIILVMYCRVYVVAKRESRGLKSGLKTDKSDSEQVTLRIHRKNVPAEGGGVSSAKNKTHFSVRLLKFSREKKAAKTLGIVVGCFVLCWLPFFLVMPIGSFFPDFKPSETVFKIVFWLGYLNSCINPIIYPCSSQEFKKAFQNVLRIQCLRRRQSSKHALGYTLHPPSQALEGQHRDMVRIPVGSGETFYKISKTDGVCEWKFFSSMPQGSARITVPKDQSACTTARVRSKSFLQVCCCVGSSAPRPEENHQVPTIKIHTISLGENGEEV
Outline: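 Rat cerebral cortex membranes (about 250 µg protein) in 50 mM Tris-HCl with 10 mM MgCl2, pH 7.4. Incubated 30 min at 25 °C with 0.2 nM [3H]prazosin and six competitor concentrations. Nonspecific binding with 10 µM phentolamine. Compounds screened at 10^-6 M, curves run if displacement exceeded 55%. Triplicates, 2-4 experiments; Ki by Cheng-Prusoff.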

[2] = target: T2, 5-hydroxytryptamine receptor 1A (Rattus norvegicus, UniProt P19327); assay: In vitro inhibition of [3H]8-OH-DPAT binding to 5-hydroxytryptamine 1A receptor in rat cerebral cortex membranes; assay type: cell membranes, Membrane
T2 sequence (P19327 whole entry): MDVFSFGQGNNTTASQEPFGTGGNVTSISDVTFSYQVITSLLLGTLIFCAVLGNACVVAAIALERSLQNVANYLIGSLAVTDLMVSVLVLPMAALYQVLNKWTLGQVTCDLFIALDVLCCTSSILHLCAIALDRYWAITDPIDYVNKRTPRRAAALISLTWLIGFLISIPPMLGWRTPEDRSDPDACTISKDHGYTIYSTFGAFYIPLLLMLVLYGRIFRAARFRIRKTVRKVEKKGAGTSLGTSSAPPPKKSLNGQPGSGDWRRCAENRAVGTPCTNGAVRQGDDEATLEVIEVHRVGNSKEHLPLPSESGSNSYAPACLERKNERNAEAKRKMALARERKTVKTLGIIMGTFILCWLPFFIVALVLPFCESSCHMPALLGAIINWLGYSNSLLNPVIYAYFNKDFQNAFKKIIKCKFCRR
Outline: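 Rat cerebral cortex membranes (about 1 mg protein) incubated 15 min at 37 °C with 0.6 nM [3H]-8-OH-DPAT in 50 mM Tris-HCl, pH 7.4, containing 10 nM clonidine and 30 nM prazosin. Nonspecific binding with 10 µM 5-HT. Compounds screened at 10^-6 M; curves run if displacement exceeded 55%. Filtration, scintillation counting, triplicates, 2-4 experiments; Ki by Cheng-Prusoff.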

[3] = target: T3, 5-hydroxytryptamine receptor 1A (Homo sapiens) (UniProt P08908); assay: (§1) Inhibition of forskolin-induced increase in cAMP in human 5-hydroxytryptamine 1A receptor expressed HeLa cells; assay type: functional, cell-based
T3 sequence (whole entry): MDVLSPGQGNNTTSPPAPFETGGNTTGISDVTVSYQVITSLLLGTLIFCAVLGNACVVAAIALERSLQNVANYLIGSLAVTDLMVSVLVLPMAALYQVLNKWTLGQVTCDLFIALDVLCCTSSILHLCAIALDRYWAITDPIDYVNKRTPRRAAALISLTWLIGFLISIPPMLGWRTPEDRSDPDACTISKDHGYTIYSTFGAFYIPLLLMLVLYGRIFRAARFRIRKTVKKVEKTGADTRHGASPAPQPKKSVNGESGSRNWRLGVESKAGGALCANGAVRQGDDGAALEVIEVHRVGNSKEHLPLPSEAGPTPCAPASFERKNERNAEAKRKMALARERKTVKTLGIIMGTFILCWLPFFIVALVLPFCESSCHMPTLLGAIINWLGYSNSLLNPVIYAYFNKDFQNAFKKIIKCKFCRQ
Outline: (§2)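 HeLa cells stably expressing human 5-HT1A (HA 6) were plated 48 h ahead. Cells treated 10 min at 37 °C, 5% CO2, with 0.5 mM IBMX, 10 µM forskolin and compound (10-9-10-5 M), then lysed in 65% ethanol. cAMP measured by [3H] radioimmunoassay, expressed as % of forskolin-stimulated adenylate cyclase activity. Duplicate experiments, four wells per concentration; EC50 by curve fit.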

[4] = target: Sodium-dependent serotonin transporter (Rattus norvegicus, UniProt P31652); assay: In vitro inhibition of [3H]paroxetine binding to 5-hydroxytryptamine transporter in rat cerebral cortex membranes; assay type: cell membranes, Membrane
Outline: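 Rat cortical membranes (about 120 µg protein) incubated 60 min at 25 °C with 0.2 nM [3H]paroxetine. Buffer is Tris-HCl with 20 mM NaCl and 5 mM KCl, pH 7.4. Nonspecific binding with 10 µM fluoxetine. Filtration, scintillation counting, triplicates; Ki by Cheng-Prusoff.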

[5] = target: 5-hydroxytryptamine receptor 7 (Rattus norvegicus, UniProt P32305); assay: In vitro inhibition of [3H]5-CT binding to 5-hydroxytryptamine 7 receptor in rat hypothalamus membranes; assay type: cell membranes, Membrane
Outline: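 Rat hypothalamus membranes were incubated 120 min at 23 °C with 0.5 nM [3H]-5-CT. Nonspecific binding with 10 µM 5-HT. Filtration and scintillation counting, triplicates, 2-4 experiments. Ki from curve fit by Cheng-Prusoff.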

[6] = target: T4, 5-hydroxytryptamine receptor 1A (Homo sapiens, UniProt P08908); assay: as §1; assay type: functional, cell-based; outline: as §2
T4 sequence (P08908 whole entry): T3 sequence (whole entry)

D(2) dopamine receptor = D(2) dopamine receptor (Rattus norvegicus, UniProt P61169); assay: In vitro inhibition of [3H]-raclopride binding to Dopamine receptor D2 in rat striatum membranes; assay type: cell membranes, Membrane
Outline: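 Male Sprague-Dawley rat striatum membranes (125-150 µg protein) incubated 60 min at 25 °C with 0.8 nM [3H]raclopride and six competitor concentrations. Nonspecific binding with 1 µM (+)-butaclamol. GF/B filtration, scintillation counting, triplicates. Ki by Cheng-Prusoff.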

[7] = target: 5-hydroxytryptamine receptor 4 (Rattus norvegicus, UniProt Q62758); assay: In vitro inhibition of [3H]GR-113808 binding to 5-hydroxytryptamine 4 receptor of rat striatum membranes; assay type: cell membranes, Membrane
Outline: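 Membranes from rat striatum were incubated 30 min at 37 °C with 0.1 nM [3H]GR113808 in 50 mM HEPES, pH 7.4. Nonspecific binding with 30 µM 5-HT. Bound radioactivity counted after GF/B filtration, triplicates. Ki from iterative curve fit via Cheng-Prusoff.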

[8] = target: GABA-A receptor; anion channel; assay: In vitro inhibition of [3H]flunitrazepam binding to Benzodiazepine receptor of rat cerebral cortex membranes; assay type: cell membranes, Membrane
Outline: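 Rat brain membranes (about 100 µg protein) in 25 mM potassium phosphate, pH 7.4, incubated 90 min at 0-4 °C with 0.25 nM [3H]flunitrazepam. Nonspecific binding with 2 µM diazepam. Filtration, scintillation counting, triplicates; Ki by Cheng-Prusoff.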

[9] = target: 5-hydroxytryptamine receptor 2A (Rattus norvegicus, UniProt P14842); assay: In vitro inhibition of [3H]ketanserin binding to 5-hydroxytryptamine 2A receptor in rat cerebral frontal cortex membranes; assay type: cell membranes, Membrane
Outline: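 Rat frontal cortex membranes were incubated 15 min at 37 °C with 0.4 nM [3H]ketanserin. Nonspecific binding with 1 µM cinanserin. Filtration, scintillation counting, triplicates; Ki by Cheng-Prusoff.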

[10] = target: T5, 5-hydroxytryptamine receptor 3A (Rattus norvegicus, UniProt P35563); assay: In vitro inhibition of [3H]LY-278584 binding to 5-hydroxytryptamine 3 receptor in rat cerebral cortex membranes; assay type: cell membranes, Membrane
T5 sequence (P35563 whole entry): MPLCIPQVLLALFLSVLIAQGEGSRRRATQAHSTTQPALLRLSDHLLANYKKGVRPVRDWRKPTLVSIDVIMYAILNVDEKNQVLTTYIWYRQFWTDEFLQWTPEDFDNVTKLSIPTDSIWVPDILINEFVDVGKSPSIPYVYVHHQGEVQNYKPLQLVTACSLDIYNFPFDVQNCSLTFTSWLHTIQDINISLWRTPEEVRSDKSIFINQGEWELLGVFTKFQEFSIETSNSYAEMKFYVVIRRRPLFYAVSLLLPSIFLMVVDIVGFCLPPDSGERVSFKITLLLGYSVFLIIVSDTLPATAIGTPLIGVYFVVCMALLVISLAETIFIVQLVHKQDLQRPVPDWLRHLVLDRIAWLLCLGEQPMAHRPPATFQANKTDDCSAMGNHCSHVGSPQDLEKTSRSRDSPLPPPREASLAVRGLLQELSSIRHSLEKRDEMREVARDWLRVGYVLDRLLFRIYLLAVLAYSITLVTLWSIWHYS
Outline: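 Sucrose-prepared rat cerebral cortex membranes were incubated 30 min at 25 °C with 0.7 nM [3H]LY278584. Nonspecific binding with 10 µM 5-HT. Filtration and scintillation counting, triplicates; Ki by Cheng-Prusoff.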

Sodium-dependent serotonin transporter, sequence (P31652 whole entry): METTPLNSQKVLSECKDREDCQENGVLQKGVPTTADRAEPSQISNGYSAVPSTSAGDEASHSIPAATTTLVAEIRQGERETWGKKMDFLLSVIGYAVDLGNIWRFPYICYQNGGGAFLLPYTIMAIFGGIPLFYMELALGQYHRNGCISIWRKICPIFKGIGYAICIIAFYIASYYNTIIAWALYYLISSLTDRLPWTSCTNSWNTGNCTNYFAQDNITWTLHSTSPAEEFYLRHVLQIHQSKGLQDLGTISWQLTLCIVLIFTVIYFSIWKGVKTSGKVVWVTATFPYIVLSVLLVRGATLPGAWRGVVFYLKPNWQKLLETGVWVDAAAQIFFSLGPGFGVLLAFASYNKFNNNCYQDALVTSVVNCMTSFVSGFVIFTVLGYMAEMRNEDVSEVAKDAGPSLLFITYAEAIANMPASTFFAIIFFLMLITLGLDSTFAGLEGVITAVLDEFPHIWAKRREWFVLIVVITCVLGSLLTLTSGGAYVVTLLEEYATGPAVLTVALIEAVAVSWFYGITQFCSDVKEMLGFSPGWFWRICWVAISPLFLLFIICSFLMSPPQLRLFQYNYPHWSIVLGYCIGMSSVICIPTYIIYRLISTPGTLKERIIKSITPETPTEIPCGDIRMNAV
D(2) dopamine receptor, sequence (P61169 whole entry): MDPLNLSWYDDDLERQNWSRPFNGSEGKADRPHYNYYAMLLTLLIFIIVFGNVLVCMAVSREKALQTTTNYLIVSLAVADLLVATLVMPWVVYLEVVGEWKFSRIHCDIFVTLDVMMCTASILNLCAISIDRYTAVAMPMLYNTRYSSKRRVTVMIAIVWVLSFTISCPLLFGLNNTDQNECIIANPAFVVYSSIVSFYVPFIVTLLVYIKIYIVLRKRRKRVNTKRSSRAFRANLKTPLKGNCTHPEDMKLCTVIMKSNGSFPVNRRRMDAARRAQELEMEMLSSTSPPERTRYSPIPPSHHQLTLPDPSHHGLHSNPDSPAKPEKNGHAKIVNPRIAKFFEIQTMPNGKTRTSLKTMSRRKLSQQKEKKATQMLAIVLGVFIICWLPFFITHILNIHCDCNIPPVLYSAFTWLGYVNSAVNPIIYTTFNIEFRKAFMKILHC
5-hydroxytryptamine receptor 7, sequence (P32305 whole entry): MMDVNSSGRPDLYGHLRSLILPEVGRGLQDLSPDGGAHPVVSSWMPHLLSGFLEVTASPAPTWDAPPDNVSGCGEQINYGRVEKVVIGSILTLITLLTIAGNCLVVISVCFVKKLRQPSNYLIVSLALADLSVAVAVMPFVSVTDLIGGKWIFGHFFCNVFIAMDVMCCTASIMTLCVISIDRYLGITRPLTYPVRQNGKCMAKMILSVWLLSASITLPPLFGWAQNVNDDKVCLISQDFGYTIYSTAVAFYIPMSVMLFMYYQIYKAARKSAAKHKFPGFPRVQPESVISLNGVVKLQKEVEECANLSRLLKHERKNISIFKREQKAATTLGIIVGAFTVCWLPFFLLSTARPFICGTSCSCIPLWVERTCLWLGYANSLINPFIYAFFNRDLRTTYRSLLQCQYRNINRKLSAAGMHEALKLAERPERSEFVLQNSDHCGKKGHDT
5-hydroxytryptamine receptor 4, sequence (Q62758 whole entry): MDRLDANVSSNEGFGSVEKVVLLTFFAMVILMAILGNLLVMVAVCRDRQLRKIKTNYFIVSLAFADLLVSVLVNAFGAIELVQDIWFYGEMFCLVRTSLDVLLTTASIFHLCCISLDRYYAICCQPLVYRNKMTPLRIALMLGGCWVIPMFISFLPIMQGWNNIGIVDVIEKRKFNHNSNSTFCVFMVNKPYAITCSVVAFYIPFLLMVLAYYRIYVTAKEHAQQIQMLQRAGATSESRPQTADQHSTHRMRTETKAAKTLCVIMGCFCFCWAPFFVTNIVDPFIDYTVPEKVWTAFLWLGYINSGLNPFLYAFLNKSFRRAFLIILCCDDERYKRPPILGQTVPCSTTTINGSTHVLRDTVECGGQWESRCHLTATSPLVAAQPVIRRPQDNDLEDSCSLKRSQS
5-hydroxytryptamine receptor 2A, sequence (P14842 whole entry): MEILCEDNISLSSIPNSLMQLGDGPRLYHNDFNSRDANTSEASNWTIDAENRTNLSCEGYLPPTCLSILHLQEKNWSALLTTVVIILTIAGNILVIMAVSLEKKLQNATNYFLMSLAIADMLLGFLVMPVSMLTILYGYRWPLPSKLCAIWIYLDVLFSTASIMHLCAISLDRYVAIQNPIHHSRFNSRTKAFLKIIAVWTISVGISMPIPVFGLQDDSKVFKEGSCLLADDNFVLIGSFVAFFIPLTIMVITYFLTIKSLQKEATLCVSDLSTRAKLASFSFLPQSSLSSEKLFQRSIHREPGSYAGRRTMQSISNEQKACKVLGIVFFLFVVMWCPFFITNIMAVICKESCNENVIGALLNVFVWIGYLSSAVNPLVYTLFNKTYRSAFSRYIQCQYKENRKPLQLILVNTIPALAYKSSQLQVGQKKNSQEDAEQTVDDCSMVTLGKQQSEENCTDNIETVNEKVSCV

SMILES	Ki [1] [nM]	pKi [1]	other results
O=C1C2CCCCN2C(=O)N1CN1CCN(c2cccc3c2OCCO3)CC1 (configuration not stated)	> 1000	–	–
C[C@H]1CN(c2cccc3ccccc23)CCN1CCCCN1CC(=O)N2CCC[C@H]2C1=O	34.4	–	–
C[C@@H]1CN(c2cccc3ccccc23)CCN1CN1CC(=O)N2CCC[C@H]2C1=O	> 1000	–	–
O=C1C2CCCCN2C(=O)N1CN1CCN(c2cccc3ccccc23)CC1 (configuration not stated)	> 1000	–	–
O=C1[C@H]2CCCN2C(=O)CN1CN1CCN(c2cccc3ccccc23)CC1	> 1000	–	pKi [2]: 8.34
CCS(=O)(=O)Nc1cccc(N2CCN(CCCCN3C(=O)C4CCCN4C3=O)CC2)c1 (configuration not stated)	> 1000	–	–
O=C1[C@@H]2CCCN2C(=O)CN1CN1CCN(c2cccc3c2CC=COO3)CC1	> 1000	–	pKi [2]: 7.91
O=C1C2CCCN2C(=O)N1CCCCN1CCN(c2cccc3[nH]cnc23)CC1 (configuration not stated)	19.4	–	–
O=C1C2CCCN2C(=O)CN1CN1CCN(c2cccc3c2CC=COO3)CC1 (configuration not stated)	> 1000	–	pKi [2]: 7.94
C[C@@H]1CN(c2cccc3ccccc23)CCN1CN1CC(=O)N2CCC[C@@H]2C1=O	> 1000	–	–
C[C@@H]1CN(c2cccc3ccccc23)CCN1CCCCN1CC(=O)N2CCC[C@@H]2C1=O	20.1	–	–
C[C@H]1CN(c2cccc3ccccc23)CCN1CN1CC(=O)N2CCC[C@@H]2C1=O	> 1000	–	–
O=C1C2CCCN2C(=O)CN1CN1CCN(c2cccc3ccccc23)CC1 (configuration not stated)	> 1000	–	pKi [2]: 8.17
O=C1C2CCCN2C(=O)N1CN1CCN(c2cccc3[nH]cnc23)CC1 (configuration not stated)	–	< 5.00	–
O=C1C2CCCN2C(=O)CN1CCCCN1CCN(c2cccc3ccccc23)CC1 (configuration not stated)	8	–	–
C[C@H]1CN(c2cccc3ccccc23)CCN1CN1CC(=O)N2CCC[C@H]2C1=O	> 1000	–	–
O=C1C2CCCN2C(=O)N1CN1CCN(c2cccc3ccccc23)CC1 (configuration not stated)	> 1000	–	–
O=C1[C@@H]2CCCN2C(=O)CN1CN1CCN(c2cccc3ccccc23)CC1	> 1000	–	Maximal effect [3]: 90.3%; pKi [4]: 6.01; pKi [5]: 7.00; pEC50 [6]: 6.82; pKi (D(2) dopamine receptor): 6.72; pKi [7]: < 5.00; pKi [2]: 8.39; pKi [8]: < 5.00; pKi [9]: 7.87; pKi [10]: 8.05
